# Activity calls are given as the source filed them. The calls are words filed in the database; no cut-off is given here.
# Legend:
# [1] = Cytotoxicity against human HeLa Rh cells assessed as reduction in cell viability after 3 days by MTS assay; assay type: cell-based
# [2] = Selectivity index, ratio of CC50 for human HeLa Rh cells to EC50 for Rhinovirus B14 capsid infected in human HeLa Rh cells; assay type: toxicity, cell-based; conditions: read-out: Ratio CC50/EC50
# Summary of the method: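 SI = CC₅₀/EC₅₀ for RV-B14 in HeLa Rh cells, both from the same 3-day 35 °C MTS CPE assay. CC₅₀ was obtained by light-microscope scoring of compound-treated uninfected cells, and EC₅₀ from MTS dose-response. Both values were derived by logarithmic interpolation and reported as median ± median absolute deviation.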
# [3] = molecular target: T1, VP1 capsid protein (Human rhinovirus sp.) (UniProt Q7T664); test: Inhibition of Rhinovirus B14 capsid infected in human HeLa Rh cells assessed as reduction in viral replication at 1 uM administered 2 hrs before infection measured after 8 hrs post infection by RT-qPCR analysis; assay type: cell-based
# T1 sequence (whole entry): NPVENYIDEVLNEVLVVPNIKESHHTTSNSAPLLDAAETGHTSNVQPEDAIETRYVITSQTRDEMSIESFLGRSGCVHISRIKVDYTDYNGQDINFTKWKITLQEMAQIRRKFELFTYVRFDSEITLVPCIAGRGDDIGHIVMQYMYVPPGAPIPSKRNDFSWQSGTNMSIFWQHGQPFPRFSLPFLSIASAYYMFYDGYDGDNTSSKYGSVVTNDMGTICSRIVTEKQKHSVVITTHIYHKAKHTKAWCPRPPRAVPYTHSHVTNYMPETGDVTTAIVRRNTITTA
# Summary of the method: (§1)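 HeLa Rh cells adhered overnight, then given 1 µM compound 2 h before, at, or 2, 4 or 6 h after RV-B14 infection. Untreated infected cells served as controls. Cells lysed at 8 h post-infection, DNases heat-inactivated at 75 °C for 15 min. Intracellular viral RNA measured by SYBR one-step qRT-PCR against a gBlock standard series, reported as genome equivalents per sample.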
# rhinovirus B14 [4] = test: Antiviral activity against Rhinovirus B14 infected in human HeLa Rh cells assessed as reduction in viral replication at 1 uM administered at the time of infection measured after 8 hrs post infection by RT-qPCR analysis; assay type: functional, organism-based; summary of the method: as §1
# rhinovirus B14 [5] = test: Antiviral activity against Rhinovirus B14 infected in human HeLa Rh cells assessed as reduction in viral replication at 1 uM administered at >= 2 hrs post infection measured after 8 hrs post infection by RT-qPCR analysis; assay type: functional, organism-based; summary of the method: as §1
# CHO-K1 [6] = test: Genotoxicity in CHOK1 cells assessed as increase in micronucleated cell rates at 1 to 100 uM after 3 hrs in presence of Sprague-Dawley rat S9 fraction and cytokinesis blocking agent cytochalasin B by Giemsa-staining based assay; assay type: toxicity, Cricetulus griseus; conditions: chinese hamster, s9, 3 h
# Summary of the method: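 CHO-K1 cells were seeded at 100,000 cells/ml and pre-incubated 24 h. S9 mix from Aroclor 1254-treated male Sprague-Dawley rat liver (1% S9, 0.5 mM G6P, 0.4 mM NADP) was added at 10%, and compound (1–100 μM) was given in duplicate for 3 h at 37 °C. Controls were medium, 1% DMSO and benzo-a-pyrene 5 µg/ml. Cells then had 21 h in 3 µg/ml cytochalasin B and Giemsa staining. Micronuclei were counted in 1000 binucleated cells per well at doses with CI% decrease <55 ± 5%, and compared by χ² test.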
# CHO-K1 [7] = test: Genotoxicity in CHOK1 cells assessed as increase in micronucleated cell rates at 1 to 100 uM after 3 hrs in absence of Sprague-Dawley rat S9 fraction and presence of cytokinesis blocking agent cytochalasin B by Giemsa-staining based assay; assay type: toxicity, Cricetulus griseus; conditions: chinese hamster, cho-k1, 3 h
# Summary of the method: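 CHO-K1 cells were seeded at 100,000 cells/ml and pre-incubated 24 h, then exposed in duplicate to compound (1–100 μM) for 3 h at 37 °C without S9. Controls were medium, 1% DMSO and mitomycin C 0.6 µg/ml. Cells then had 21 h in 3 µg/ml cytochalasin B, followed by methanol fixation and 10% Giemsa. Micronuclei were counted in 1000 binucleated cells per well, restricted to doses with CI% decrease <55 ± 5%, and compared by χ² test.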
# [8] = molecular target: T1, VP1 capsid protein (Human rhinovirus sp.); test: Inhibition of Rhinovirus B14 capsid infected in human HeLa Rh cells assessed as number of wells with full cytopathic effect at 4 times EC50 concentration after 1st passage measured after 3 days by MTS assay relative to control; assay type: cell-based; parameters: scale not given: the % may be the effect or the level left
# Summary of the method: (§2)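 Confluent HeLa cells were infected with wild-type RV-B14 with compound present at 1x, 2x or 4x in vitro EC₅₀, n=4 wells. Supernatant was diluted 1:10 onto fresh HeLa cells with compound, for four passages. Value is percentage of wells with full CPE.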
# [9] = molecular target: T1, VP1 capsid protein (Human rhinovirus sp.); test: Inhibition of Rhinovirus B14 capsid infected in human HeLa Rh cells assessed as number of wells with full cytopathic effect at 2 times EC50 concentration after 1st passage measured after 3 days by MTS assay relative to control; assay type: cell-based; parameters: scale not given: the % may be the effect or the level left; summary of the method: as §2
# [10] = molecular target: T1, VP1 capsid protein (Human rhinovirus sp.); test: Inhibition of Rhinovirus B14 capsid infected in human HeLa Rh cells assessed as number of wells with full cytopathic effect at EC50 concentration after 1st passage measured after 3 days by MTS assay relative to control; assay type: cell-based; parameters: scale not given: the % may be the effect or the level left; summary of the method: as §2
# rhinovirus B14 [11] = test: Inhibition of Rhinovirus B14 capsid infected in human HeLa Rh cells assessed as number of wells with full cytopathic effect at 4 times EC50 concentration after 2nd passage measured after 3 days by MTS assay relative to control; assay type: functional; parameters: scale not given: the % may be the effect or the level left; summary of the method: as §2
# [12] = molecular target: T1, VP1 capsid protein (Human rhinovirus sp.); test: Inhibition of Rhinovirus B14 capsid infected in human HeLa Rh cells assessed as number of wells with full cytopathic effect at 2 times EC50 concentration after 2nd passage measured after 3 days by MTS assay relative to control; assay type: cell-based; parameters: scale not given: the % may be the effect or the level left; summary of the method: as §2
# [13] = molecular target: T1, VP1 capsid protein (Human rhinovirus sp.); test: Inhibition of Rhinovirus B14 capsid infected in human HeLa Rh cells assessed as number of wells with full cytopathic effect at EC50 concentration after 2nd passage measured after 3 days by MTS assay relative to control; assay type: cell-based; parameters: scale not given: the % may be the effect or the level left; summary of the method: as §2
# [14] = molecular target: T1, VP1 capsid protein (Human rhinovirus sp.); test: Inhibition of Rhinovirus B14 capsid infected in human HeLa Rh cells assessed as number of wells with full cytopathic effect at 4 times EC50 concentration after 3rd passage measured after 3 days by MTS assay relative to control; assay type: cell-based; parameters: scale not given: the % may be the effect or the level left; summary of the method: as §2
# [15] = molecular target: T1, VP1 capsid protein (Human rhinovirus sp.); test: Inhibition of Rhinovirus B14 capsid infected in human HeLa Rh cells assessed as number of wells with full cytopathic effect at 2 times EC50 concentration after 3rd passage measured after 3 days by MTS assay relative to control; assay type: cell-based; parameters: scale not given: the % may be the effect or the level left; summary of the method: as §2
# [16] = molecular target: T1, VP1 capsid protein (Human rhinovirus sp.); test: Inhibition of Rhinovirus B14 capsid infected in human HeLa Rh cells assessed as number of wells with full cytopathic effect at EC50 concentration after 3rd passage measured after 3 days by MTS assay relative to control; assay type: cell-based; parameters: scale not given: the % may be the effect or the level left; summary of the method: as §2
# [17] = molecular target: T1, VP1 capsid protein (Human rhinovirus sp.); test: Inhibition of Rhinovirus B14 capsid infected in human HeLa Rh cells assessed as number of wells with full cytopathic effect at 4 times EC50 concentration after 4th passage measured after 3 days by MTS assay relative to control; assay type: cell-based; parameters: scale not given: the % may be the effect or the level left; summary of the method: as §2
# [18] = molecular target: T1, VP1 capsid protein (Human rhinovirus sp.); test: Inhibition of Rhinovirus B14 capsid infected in human HeLa Rh cells assessed as number of wells with full cytopathic effect at 2 times EC50 concentration after 4th passage measured after 3 days by MTS assay relative to control; assay type: cell-based; parameters: scale not given: the % may be the effect or the level left; summary of the method: as §2
# [19] = molecular target: T1, VP1 capsid protein (Human rhinovirus sp.); test: Inhibition of Rhinovirus B14 capsid infected in human HeLa Rh cells assessed as number of wells with full cytopathic effect at EC50 concentration after 4th passage measured after 3 days by MTS assay relative to control; assay type: cell-based; parameters: scale not given: the % may be the effect or the level left; summary of the method: as §2
# [20] = molecular target: T1, VP1 capsid protein (Human rhinovirus sp.); test: Inhibition of capsid of VP1 A150V mutant harboring Rhinovirus B14 assessed as reduction of virus induced cytopathic effect at 4 times EC50 concentration after 4th passage measured after 3 days by MTS assay
# [21] = molecular target: T1, VP1 capsid protein (Human rhinovirus sp.); test: Inhibition of capsid of VP1 C199W mutant harboring Rhinovirus B14 assessed as reduction of virus induced cytopathic effect at 1 times EC50 concentration after 4th passage measured after 3 days by MTS assay
# [22] = molecular target: T1, VP1 capsid protein (Human rhinovirus sp.); test: Inhibition of capsid of VP1 N105S mutant harboring Rhinovirus B14 assessed as reduction of virus induced cytopathic effect at 2 times EC50 concentration after 4th passage measured after 3 days by MTS assay
smiles,measurement,setting,value
Cn1cc(-c2ccc(C[C@H](O)c3ccc(-n4cccn4)cc3)c([N+](=O)[O-])c2)cn1,CC50 at 72 h,[1],> 342 µM
same,selectivity ratio,[2],> 9770
same,inhibition,[3],Active
same,Activity,rhinovirus B14 [4],Active
same,Activity,rhinovirus B14 [5],inactive
same,Activity,CHO-K1 [6],Non-Toxic
same,Activity,CHO-K1 [7],Non-Toxic
Cn1nc(C(F)(F)F)cc1-c1ccc(CC(O)c2ccc(-c3ccncc3)cc2)c([N+](=O)[O-])c1 (racemic),CC50 at 72 h,[1],> 100 µM
same,selectivity ratio,[2],> 100
Cn1cc(-c2ccc(C[C@@H](O)c3ccc(-n4cccn4)cc3)c([N+](=O)[O-])c2)cn1,CC50 at 72 h,[1],> 342 µM
same,selectivity ratio,[2],> 136
Cc1noc(C)c1-c1ccc(CC(O)c2ccc(-n3cncn3)cc2)c([N+](=O)[O-])c1 (racemic),CC50 at 72 h,[1],> 256 µM
COC(=O)c1ccc(CC(O)c2ccc(-c3ccncc3)cc2)c([N+](=O)[O-])c1 (racemic),CC50 at 72 h,[1],> 264 µM
same,selectivity ratio,[2],> 41
Cn1nc(C(F)(F)F)cc1-c1ccc(CC(O)c2ccc(-n3cccn3)cc2)c([N+](=O)[O-])c1 (racemic),CC50 at 72 h,[1],14 µM
same,selectivity ratio,[2],29
Cn1cc(-c2ccc(C[C@H](O)c3ccc(-n4cncn4)cc3)c([N+](=O)[O-])c2)cn1,CC50 at 72 h,[1],> 342 µM
same,selectivity ratio,[2],> 5700
same,inhibition,[3],Active
same,Activity,rhinovirus B14 [4],Active
same,Activity,rhinovirus B14 [5],inactive
same,Activity,CHO-K1 [6],Non-Toxic
same,Activity,CHO-K1 [7],Non-Toxic
O=[N+]([O-])c1cc(-c2cncs2)ccc1CC(O)c1ccc(-n2cncn2)cc1 (racemic),CC50 at 72 h,[1],44 µM
same,selectivity ratio,[2],110
Cc1cc(CCCOc2c(C)cc(-c3noc(C(F)(F)F)n3)cc2C)on1 [PLECONARIL],CC50 at 72 h,[1],> 131 µM
same,selectivity ratio,[2],> 4040
same,inhibition,[3],Active
same,Activity,rhinovirus B14 [4],Active
same,Activity,rhinovirus B14 [5],inactive
same,Activity,[8],0%
same,Activity,[9],0%
same,Activity,[10],0%
same,Activity,rhinovirus B14 [11],0%
same,Activity,[12],0%
same,Activity,[13],100%
same,Activity,[14],25%
same,Activity,[15],100%
same,Activity,[16],100%
same,Activity,[17],25%
same,Activity,[18],100%
same,Activity,[19],100%
Cn1cc(-c2ccc(C[C@@H](O)c3ccc(-n4cncn4)cc3)c([N+](=O)[O-])c2)cn1,CC50 at 72 h,[1],> 342 µM
Cn1cc(-c2ccc(CC(O)c3ccc(-n4cncn4)cc3)c([N+](=O)[O-])c2)cn1 (racemic),CC50 at 72 h,[1],256 to 699 µM
same,selectivity ratio,[2],1420 to 3880
same,inhibition,[3],Active
same,Activity,rhinovirus B14 [4],Active
same,Activity,rhinovirus B14 [5],inactive
same,Activity,[8],0%
same,Activity,[9],0%
same,Activity,[10],0%
same,Activity,rhinovirus B14 [11],0%
same,Activity,[12],0%
same,Activity,[13],50%
same,Activity,[14],0%
same,Activity,[15],25%
same,Activity,[16],75%
same,Activity,[17],0%
same,Activity,[18],50%
same,Activity,[19],100%
same,inhibition,[20],inactive
same,inhibition,[21],Active
same,inhibition,[22],Active
O=[N+]([O-])c1cc(-c2ccco2)ccc1CC(O)c1ccc(-c2ccncc2)cc1 (racemic),CC50 at 72 h,[1],> 86 µM
same,selectivity ratio,[2],> 72
Cn1nc(C(F)(F)F)cc1-c1ccc(CC(O)c2ccc(-n3cncn3)cc2)c([N+](=O)[O-])c1 (racemic),CC50 at 72 h,[1],21 µM
O=[N+]([O-])c1cc(Cl)ccc1CC(O)c1ccc(-n2cccn2)cc1 (racemic),CC50 at 72 h,[1],> 100 µM
same,selectivity ratio,[2],> 781
O=[N+]([O-])c1cc(F)ccc1CC(O)c1ccc(-n2cccn2)cc1 (racemic),CC50 at 72 h,[1],> 100 µM
same,selectivity ratio,[2],> 12
O=[N+]([O-])c1cc(-c2cccs2)ccc1CC(O)c1ccc(-c2ccncc2)cc1 (racemic),CC50 at 72 h,[1],> 248 µM
same,selectivity ratio,[2],> 191
Cc1noc(C)c1-c1ccc(CC(O)c2ccc(-n3cccn3)cc2)c([N+](=O)[O-])c1 (racemic),CC50 at 72 h,[1],14 µM
O=[N+]([O-])c1cc(Br)ccc1CC(O)c1ccc(-n2cccn2)cc1 (racemic),CC50 at 72 h,[1],22.5 µM
same,selectivity ratio,[2],90
O=[N+]([O-])c1cc(Br)ccc1CC(O)c1ccc(-c2ccncc2)cc1 (racemic),CC50 at 72 h,[1],> 250 µM
same,selectivity ratio,[2],> 424
O=[N+]([O-])c1cc(Br)ccc1CC(O)c1ccc(-n2cncn2)cc1 (racemic),CC50 at 72 h,[1],39 µM
same,selectivity ratio,[2],156
